Results reported in ChEMBL document CHEMBL4513216, “Probing the Open Global Health Chemical Diversity Library for Multistage-Active Starting Points for Next-Generation Antimalarials” (ACS Infect Dis, 2020).

Experiment: Toxicity liver stage against HepG2, at 10uM
Format: cell-based
Set-up: test concentration 10 uM, cell line HepG2-A16-CD81EGFP
Settings: human, HepG2-A16-CD81EGFP cells; read-out: INHIBITION
Summary of the method: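 Uninfected HepG2-A16-CD81EGFP cells, 3 × 10^3 per well, 1536-well, plated on prespotted compound at 10 μM final, parasite-free screening media added to match infected plates; puromycin 10 μM positive, DMSO 0.5% negative; run in parallel with 48 h PbLuc assay at 37 °C, 5% CO2; viability by CellTiter-Glo luminescence, normalized to controls.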

SMILES | cytotoxicity at 10 µM [%]
COCCO[C@H]1COCCN(C2CCN(C)CC2)C1 | 3.08
O=C1CO[C@H]2CN(Cc3ccc(C(F)(F)F)cc3)C[C@H]2N1 | -4.63
Cc1cc(O)cc2c(=O)oc(CC(C)O)cc12 (stereo unspecified) | 0.346
Cc1nc(-c2ccoc2)n(CC(=O)NCC(C)C)c1C | -1.49
NC1(CNC(=O)c2cc3ccccc3[nH]2)CCCC1 | 15.5
CC(C)CNC(=O)CNc1c(NCc2ccccn2)c(=O)c1=O | -9.06
CC(=O)CSc1nc2c(cnn2CCO)c(=O)[nH]1 | -2.22
CCCc1cc(=O)[nH]c2nnc(SCC(=O)NCCc3ccccc3)n12 | 14.2
CCN1CCOCC2(CCCN(C(=O)c3cnccn3)C2)C1 (stereo unspecified) | 6.21
COCCN(CCOC)C(=O)c1ccn(-c2ccc3ccccn23)n1 | 7.22
O=C(NC1CCCC1)c1nc2c(o1)CN(C(=O)CCO)C2 | 5.38
CCS(=O)(=O)N1CCc2cc(C(=O)NC)c(NCC(C)C)nc2CC1 | -149
O=C(Nc1ccccc1)C1=NOC2(CCCN(C(=O)N3CCCC3)C2)C1 (stereo unspecified) | -1.66
O=C(c1cccs1)N1CCOCC2(C1)CN(c1ccccc1)C(=O)CO2 (stereo unspecified) | -0.756
O=C(c1ccco1)N1CCCC2(CN(Cc3ccoc3)CCO2)C1 (stereo unspecified) | -2.59
O=S1(=O)c2ccccc2OCC2(CCN(CCO)CC2)CN1CC1CC1 | 0.864
Cc1cnc(N2CCC3(CCN(CC4CC4)C3=O)CC2)nc1 | 6.17
Cn1cc(CN2CCCn3cnc(CN4CCCC4=O)c3C2)cn1 | -1.39
Cc1ccoc1C(=O)N1CC[C@H]2O[C@@H](C)C[C@H]2C1 | -4.93
COc1cccc(OCCc2nnc(NC(C)=O)s2)c1 | 4.84
CCn1nc(C)c2ncnc(NCCCN3CCOCC3)c21 | 2.06
CN1CCc2nnc(C3CCCN3S(=O)(=O)c3ccc(F)cc3)n2CC1 (stereo unspecified) | -0.594
CCS(=O)(=O)N1C[C@@H](C(=O)NC(C)C)[C@@]2(Cc3ccccc3C(=O)N2)C1 | 1.11

SMILES | cytotoxicity at 10 µM [%]
CC(C)N1CCCCC1c1cc(CO)[nH]n1 (stereo unspecified) | 4.61
CNc1ncc(C(=O)N2CCOC(C(=O)Nc3ccccc3)C2)cn1 (stereo unspecified) | -4.35
O=C(O)c1cncc(Cc2ccccc2F)c1 | 0.812
NCc1cccc(-c2cccnc2C(=O)NCCN2CCCC2)c1 | -6.9
Cc1ccccc1CC(=O)N1C[C@@H](O)[C@H](N2CCOCC2)C1 | -4.05
Cn1cc(C(=O)NCCc2csc(-c3ccccc3)n2)ccc1=O | -6.7
Cc1ccc(N2CCC(NC(C)c3ccc(C)o3)CC2)nc1 (stereo unspecified) | -6.59
COCCN(C(=O)c1ccsc1)c1ccc(C#N)cc1 | 4.19
COC(=O)c1ccc(N2CCN(Cc3csc(C)n3)CC2)nn1 | -1.7
CC(C)CCn1ccc(NC2CCSC2)n1 (stereo unspecified) | 6.93
O=C(NCCN1CCOCC1)c1ccn(-c2ccccc2F)n1 | 7.44
CC(C)(C)C(=O)NCCC(=O)NS(=O)(=O)c1cccc(C#N)c1 | 1.01
O=C(CCc1ccsc1)NCc1ccnc(OC2CCOCC2)c1 | 5.92
O=C1CC(N(C(=O)c2ccccc2Br)C2CC2)C(=O)N1 (stereo unspecified) | 10.3
N#Cc1ccccc1N1CCN(C(=O)NCC(=O)N2CCCC2)CC1 | -1.55
Cn1cc(C(=O)N2CCN(Cc3cscn3)CC2)ccc1=O | -4.79
Cc1ccc(C(=O)NCCCN(C(C)C)S(C)(=O)=O)c(=O)[nH]1 | -8.04
Cc1ccc(-c2cc(CN3CCc4cncnc4C3)on2)cc1 | 4.96
CC(C)(C)n1ncc2c1CCCC2NCc1cccc(C(N)=O)c1 (stereo unspecified) | -0.25
CC(C)(C)OC(=O)N1CCC(C(=O)NCc2cc3ccccc3[nH]2)C1 (stereo unspecified) | 2.34
CNC(=O)c1ccc(CNC(=O)c2ccc(Cl)cc2F)cc1 | 5.66
CCNC(=O)C1CCCN1S(=O)(=O)c1sc(=O)[nH]c1C (stereo unspecified) | 1.34
CCOC(=O)c1nc(CN2CCN(C(=O)NC3CCCCC3)CC2)cs1 | -3.47

SMILES | cytotoxicity at 10 µM [%]
O=C(NC(CN1CCCC1)c1ccccc1)c1c(O)cc(F)cc1F (stereo unspecified) | -2.3
O=C(Nc1nncs1)N(Cc1cccc(O)c1)C1CC1 | 4.14
Cc1cc(C(=O)N(C)CC(F)(F)C(F)(F)F)ccc1-n1cncn1 | 1.64
Cc1cccc(C2CCCN2C(=O)CCS(C)(=O)=O)c1C (stereo unspecified) | -0.272
Cc1noc(C2CCN(C(C)c3nc(C4CC4)no3)CC2)n1 (stereo unspecified) | 7.57
CC(C)N(CCNCc1ccc(C#N)cc1)C1CC1 | -2.54
COc1ccc(C)c2c1N(C(=O)c1cnc(C)s1)CCC2 | -1.46
Cc1c(Br)cccc1C(=O)Nc1cc(C(N)=O)n(C)c1 | 0.71
CC(C)(C)S(=O)(=O)c1ccc(N2CCC(n3cccn3)CC2)cn1 | 22.3
COc1ccccc1CN(CC1CCCO1)C(=O)c1scnc1C (stereo unspecified) | 2.01
CC(=O)c1cccc(NC(=O)N2CCCCC2CN2CCCC2=O)c1 (stereo unspecified) | 0.582
CC(Nc1ccc(Oc2cccc(C#N)c2)cc1)C(=O)NC1CC1 (stereo unspecified) | 6.91
CN1CCN(c2ccc(NC(=O)c3ccoc3)c(C(F)(F)F)c2)CC1 | -4.1
Cc1ccccc1C1(CNC(=O)c2cccc(S(C)(=O)=O)c2)CC1 | -0.185
CN(c1ccc(C(N)=O)nn1)C1CCC1 | 9
CCNC(=O)NC(=O)CSC(C)c1c(F)cccc1F (stereo unspecified) | 20.6
O=C(NC1(c2nnn(Cc3ccncc3)n2)CCCC1)c1ccccc1 | 21
CC(C)c1cccc(CSc2nnc(CN3CCCC3=O)o2)n1 | 3.59
COc1ncccc1NC(=O)C1CC(=O)N(Cc2ccccn2)C1 (stereo unspecified) | -1.2
CCc1nc(C2CCCN(C(=O)c3cnn(CC)c3)C2)no1 (stereo unspecified) | 4.16
CN(Cc1nc(C2CC2)no1)C(=O)C1COc2ccccc2C1 (stereo unspecified) | -0.509
O=C(c1cc(-c2ccco2)nc2c(Cl)cccc12)N1CC[C@H]2CNC[C@H]21 | -3.29
Cc1c(Cl)cc(C(=O)N(CCO)Cc2nccn2C)cc1Cl | 2.66

SMILES | cytotoxicity at 10 µM [%]
CCN(C)C(=O)c1coc(COc2ccccc2)n1 | 3.36
CSCCC(=O)N1CCCC(c2ncc[nH]2)C1 (stereo unspecified) | -1.64
O=C(CC1CCc2ccccc21)NCCSc1ccccn1 (stereo unspecified) | -0.214
CC(C)S(=O)(=O)N1C[C@H]2OC(=O)N(CCc3cccc(Cl)c3)[C@H]2C1 | 0.642
CN(CCCO)C(=O)c1cc(COc2ccc3c(c2)CCCC3)on1 | -148
CCCn1cc(-c2cc(-c3c[nH]cn3)c(C#N)c(N)n2)c(C)n1 | 10.3
CCOc1ccccc1-n1c(C2CC2)n[nH]c1=O | 1.12
COCc1cc(NCc2cccnc2Oc2ccc(C)nc2)ncn1 | 8.12
CCCn1nc(C)c(CNS(=O)(=O)NCc2ccccc2)c1C | -5.05
CC1CCCCN1C1CN(c2ccnc(C(=O)NCc3ccco3)c2)C1 (stereo unspecified) | 2.29
CN1CCC2(CC1)CN(Cc1ccc(C3CCCCO3)o1)CCCN2C (stereo unspecified) | -5.35
CNc1cc(C)nc(-c2cc(NC)nc3[nH]ccc23)n1 | -3.92
c1cnnc(-c2noc(CCN3CCCO3)n2)c1 | -3.61
COCCN1C[C@@H](C(=O)O)[C@H](c2ccccc2C)C1 | 3
O=C1O[C@@H]2CN(S(=O)(=O)N3CCCC3)C[C@@H]2N1CCc1cccc(Cl)c1 | -2.9
COc1ccc(-c2nc(CN3CCOCS3(=O)=O)c(C)o2)cc1 | -0.0714
CCc1nnc2n1CCN(C(C(=O)NC1CC1)c1ccccc1)C2 (stereo unspecified) | -7.07
CCN(CC1CCOC1)C(=O)Nc1ccc(N2CCCCC2)nc1 (stereo unspecified) | -6.45
COc1ncccc1NC(=O)c1cccc(C)n1 | 2.3
CC(C)OCCN1CCN(C(=O)c2cccc(CC#N)c2)CC1 | 0.119
COCCN1CCN(Cc2cccc(C(=O)N(C)C)c2)CC1C (stereo unspecified) | 5
Cc1ccc(-c2nc(CCNC(=O)NC3CCN(C)CC3)co2)cc1 | -6.71
Cc1cn2nc(N3CCCN(Cc4noc(C)n4)CC3)sc2n1 | 0.529

SMILES | cytotoxicity at 10 µM [%]
Cc1cnn(CCNCc2ccccc2OCc2cccnc2)c1 | 3.8
Cc1cccc(-n2cc(C(=O)N3CCCC(n4cccn4)C3)nn2)c1 (stereo unspecified) | -0.168
Cc1cc(CN2CCN(C(=O)c3sccc3C3CC3)CC2)on1 | 4.69
Cc1cc(CN2Cc3ccccc3CC2c2nnc(C)o2)on1 (stereo unspecified) | -0.962
CCCNC(=O)NC(=O)CN(CC(C)O)c1ccccc1 (stereo unspecified) | -2.48
Cc1nc(Nc2nncs2)cc(C2CCCN2)n1 (stereo unspecified) | -1.03
CN(C)C(=O)Cn1c(C2CC2)c(CN2CCC(O)CC2)c2cccnc21 | -4.9
Cn1ccc(C(=O)NC2CCC23CCN(Cc2ccc(F)cc2)CC3)c1 (stereo unspecified) | -147
c1csc(CN2CCC3(CC2)CCN(CC2CCOCC2)C3)n1 | 3.83
c1cncc(COCc2nnc3n2CCN(Cc2cccs2)C3)c1 | 0.399
CO[C@H]1CCN(C2CCOCC2)C[C@@H]1Cc1ccccc1 | 3.11
CN(C)CCOCc1cncc2c1CCN(Cc1ccccn1)C2 | 2.2
CO[C@H]1CCN(C2CCC2)[C@@H]2CN(Cc3ccncc3)C[C@H]12 | 8.13
CNC(=O)CN1CCO[C@H]2CN(C(=O)C3CC3)C[C@H]21 | 7.52
Cn1cc(N2CC3(COCCN(Cc4ccccn4)C3)OCC2=O)cn1 (stereo unspecified) | -79.1
Cc1ccc(CN2CCc3ncnc(-c4ccoc4)c3CC2)o1 | 0.968
COCCN1C[C@@H](C)[C@@]2(COCCN(C(=O)Cc3ccccc3)C2)C1 | -12.4
CN1[C@H](CN2CCCC2)C[C@@H]2CN(C(=O)Cc3ccsc3)CC[C@@H]21 | -3.45
O=C(CC(F)(F)F)N1C[C@@H]2CC[C@H]1CN(Cc1ccccc1)C2 | -3.63
